Source: ChEMBL document CHEMBL1143448, “1,8-Naphthyridin-4-one derivatives as new ligands of A2A adenosine receptors” (Bioorg Med Chem Lett, 2005)

Legend:
Adenosine receptor A1 [1] = target: T1, Adenosine receptor A1 (Bos taurus, UniProt P28190); experiment: Inhibition of [3H]CHA binding to adenosine A1 receptor of bovine brain cortical membrane
T1 sequence (P28190 whole entry): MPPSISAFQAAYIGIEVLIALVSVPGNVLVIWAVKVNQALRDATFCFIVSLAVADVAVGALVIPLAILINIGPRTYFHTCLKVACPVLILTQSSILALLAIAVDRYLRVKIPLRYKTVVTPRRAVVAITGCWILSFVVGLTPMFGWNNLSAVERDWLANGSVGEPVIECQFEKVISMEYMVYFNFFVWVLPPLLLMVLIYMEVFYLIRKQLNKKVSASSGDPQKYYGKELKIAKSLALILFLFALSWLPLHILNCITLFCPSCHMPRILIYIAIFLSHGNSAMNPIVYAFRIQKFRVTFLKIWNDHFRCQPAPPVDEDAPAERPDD
Summary of the method: (§1)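 A1 affinity was taken from displacement of specific [3H]N6-cyclohexyladenosine ([3H]CHA, agonist radioligand) binding in bovine or human cortical membranes. Values are given as Ki in nM ± error.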

[2] = target: Adenosine receptor A2a (Bos taurus); experiment: Inhibition of [3H]CGS-21680 binding to adenosine A2a receptor of bovine striatal membrane
Adenosine receptor A1 [3] = target: T2, Adenosine receptor A1 (Homo sapiens, UniProt P30542); experiment: Inhibition of [3H]CHA binding to adenosine A1 receptor of human brain cortical membrane; summary of the method: as §1
T2 sequence (P30542 whole entry): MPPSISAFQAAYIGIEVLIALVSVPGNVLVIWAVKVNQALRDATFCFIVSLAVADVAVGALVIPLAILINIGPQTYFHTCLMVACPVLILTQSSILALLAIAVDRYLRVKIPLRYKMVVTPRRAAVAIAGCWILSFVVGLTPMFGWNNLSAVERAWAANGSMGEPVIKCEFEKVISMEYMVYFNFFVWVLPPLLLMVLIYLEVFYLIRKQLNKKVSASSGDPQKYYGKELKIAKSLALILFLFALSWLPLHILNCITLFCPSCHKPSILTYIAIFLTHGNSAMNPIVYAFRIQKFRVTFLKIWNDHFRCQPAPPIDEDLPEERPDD

Adenosine receptor A2a = Adenosine receptor A2a (Homo sapiens, UniProt P29274); experiment: Inhibition of [3H]CGS-21680 binding to adenosine A2a receptor of human striatal membrane
Chain of Adenosine receptor A2a (P29274 whole entry): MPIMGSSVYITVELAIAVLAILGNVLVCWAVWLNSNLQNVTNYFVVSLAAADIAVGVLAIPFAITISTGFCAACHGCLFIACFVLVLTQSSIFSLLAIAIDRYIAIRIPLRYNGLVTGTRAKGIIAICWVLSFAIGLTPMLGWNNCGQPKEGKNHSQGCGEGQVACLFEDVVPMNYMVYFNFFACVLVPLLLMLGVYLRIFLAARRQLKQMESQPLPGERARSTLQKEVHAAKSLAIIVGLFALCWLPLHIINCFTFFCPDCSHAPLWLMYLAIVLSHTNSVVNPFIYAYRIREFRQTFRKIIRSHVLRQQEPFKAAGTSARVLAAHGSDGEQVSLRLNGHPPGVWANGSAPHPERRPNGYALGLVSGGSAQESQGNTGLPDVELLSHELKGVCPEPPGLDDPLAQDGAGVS
Summary of the method: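 Competition binding to striatal membranes from bovine or human brain, measuring displacement of the specific binding of the tritiated agonist [3H]CGS21680 (2-[[p-(2-carboxyethyl)phenyl]ethyl]amino-5'-N-ethylcarboxamidoadenosine). Affinity reported as Ki (nM) ± error.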

## O=C(NCc1ccccc1)c1cnc2nc(NCc3ccccc3)ccc2c1O
Adenosine receptor A1 [1]
  Ki: 677 nM
[2]
  Ki: > 10000 nM

## Cc1ccc2c(O)c(C(=O)NCc3ccc(N)cc3)cnc2n1
Adenosine receptor A1 [1]
  Ki: 2860 nM
[2]
  Ki: 146 nM

## O=C(NCc1ccccc1)c1cnc2ncccc2c1O
Adenosine receptor A1 [1]
  Ki: 2750 nM
[2]
  Ki: 1170 nM

## Cc1ccc2c(O)c(C(=O)OCc3ccccc3)cnc2n1
Adenosine receptor A1 [1]
  Ki: > 10000 nM
[2]
  Ki: > 10000 nM

## Cc1ccc2c(O)c(C(=O)NCc3ccccc3)cnc2n1
Adenosine receptor A1 [3]
  Ki: 630 nM
Adenosine receptor A1 [1]
  Ki: 280 nM

## Cc1ccc2c(N=[N+]=[N-])c(Cc3ccccc3)cnc2n1
Adenosine receptor A2a
  Ki: 5360 nM
Adenosine receptor A1 [3]
  Ki: > 10000 nM
Adenosine receptor A1 [1]
  Ki: 3340 nM
[2]
  Ki: 3360 nM

## CN(C)c1ccc2c(O)c(C(=O)NCc3ccccc3)cnc2n1
Adenosine receptor A1 [1]
  Ki: 122 nM
[2]
  Ki: 57 nM

## CC(=O)N(C(C)=O)c1ccc(CNC(=O)c2cnc3nc(C)ccc3c2O)cc1
Adenosine receptor A1 [1]
  Ki: > 10000 nM

## O=C(NCc1ccccc1)c1cnc2nc(Cl)ccc2c1O
Adenosine receptor A1 [1]
  Ki: 586 nM
[2]
  Ki: 67 nM

## Cc1ccc2c(O)c(C(=O)NCc3ccc([N+](=O)[O-])cc3)cnc2n1
Adenosine receptor A1 [1]
  Ki: 1630 nM
[2]
  Ki: 99 nM

## Cc1ccc2c(O)c(C(=O)NC3CCC(C)CC3)cnc2n1 (configuration not stated)
Adenosine receptor A2a
  Ki: 360 nM
Adenosine receptor A1 [3]
  Ki: 5600 nM
Adenosine receptor A1 [1]
  Ki: 6000 nM
[2]
  Ki: 390 nM

## Cc1ccc2c(O)c(C(=O)NN3CCN(C)CC3)cnc2n1
Adenosine receptor A1 [3]
  Ki: > 10000 nM
Adenosine receptor A1 [1]
  Ki: > 10000 nM

## Cc1ccc2c(O)c(C(=O)NCCC(C)C)cnc2n1
Adenosine receptor A2a
  Ki: 640 nM
Adenosine receptor A1 [3]
  Ki: > 10000 nM
Adenosine receptor A1 [1]
  Ki: > 10000 nM
[2]
  Ki: 1430 nM

## O=C(NCc1ccccc1)c1cnc2nc(NCCc3ccccc3)ccc2c1O
Adenosine receptor A1 [1]
  Ki: 977 nM

## Cc1ccc(CNC(=O)c2cnc3nc(C)ccc3c2O)cc1
Adenosine receptor A1 [3]
  Ki: 1580 nM

## O=C(NCc1ccccc1)c1cnc2nc(N(CCO)CCO)ccc2c1O
Adenosine receptor A1 [1]
  Ki: > 10000 nM
[2]
  Ki: > 10000 nM

## Cc1ccc2c(NN)c(Cc3ccccc3)cnc2n1
Adenosine receptor A2a
  Ki: > 10000 nM
Adenosine receptor A1 [3]
  Ki: > 10000 nM
Adenosine receptor A1 [1]
  Ki: 220 nM
[2]
  Ki: 720 nM

## Cc1ccc2c(O)c(Cc3ccccc3Cl)cnc2n1
Adenosine receptor A1 [3]
  Ki: 4160 nM
Adenosine receptor A1 [1]
  Ki: 8730 nM

## Cc1ccc2c(NC3CCCCC3)c(Cc3ccccc3)cnc2n1
Adenosine receptor A1 [3]
  Ki: > 10000 nM
Adenosine receptor A1 [1]
  Ki: > 10000 nM

## Cc1ccc2c(O)c(C(=O)NCc3ccc(Cl)cc3)cnc2n1
Adenosine receptor A1 [3]
  Ki: 1630 nM
Adenosine receptor A1 [1]
  Ki: 1740 nM

## Cc1ccc2c(O)c(C(=O)NCc3ccco3)cnc2n1
Adenosine receptor A1 [3]
  Ki: 300 nM
Adenosine receptor A1 [1]
  Ki: 1350 nM

## Nc1ccc2c(O)c(C(=O)NCc3ccc(Cl)cc3)cnc2n1
Adenosine receptor A2a
  Ki: 500 nM
Adenosine receptor A1 [3]
  Ki: 6240 nM
Adenosine receptor A1 [1]
  Ki: 4490 nM
[2]
  Ki: 540 nM

## Nc1ccc2c(O)c(C(=O)NCc3ccccc3)cnc2n1
Adenosine receptor A1 [3]
  Ki: 630 nM
Adenosine receptor A1 [1]
  Ki: 970 nM

## O=C(NCc1ccccc1)c1cnc2[nH]c(=O)ccc2c1O
Adenosine receptor A1 [1]
  Ki: > 10000 nM

## Cc1ccc2c(O)c(C(=O)NCc3ccc(F)cc3)cnc2n1
Adenosine receptor A1 [3]
  Ki: 1650 nM
Adenosine receptor A1 [1]
  Ki: 1770 nM

## CC(=O)Nc1ccc2c(O)c(C(=O)NCc3ccccc3)cnc2n1
Adenosine receptor A1 [1]
  Ki: > 10000 nM
[2]
  Ki: 6780 nM

## COc1ccc(CNC(=O)c2cnc3nc(C)ccc3c2O)cc1
Adenosine receptor A2a
  Ki: 2410 nM
Adenosine receptor A1 [3]
  Ki: 4370 nM
Adenosine receptor A1 [1]
  Ki: > 10000 nM
[2]
  Ki: 740 nM

## Cc1ccc2c(O)c(Cc3ccccc3)cnc2n1
Adenosine receptor A2a
  Ki: 3330 nM
Adenosine receptor A1 [3]
  Ki: 4180 nM
Adenosine receptor A1 [1]
  Ki: > 10000 nM
[2]
  Ki: > 10000 nM

## Cc1ccc2c(O)c(CC(=O)NC3CCCCC3)cnc2n1
Adenosine receptor A1 [3]
  Ki: > 10000 nM
Adenosine receptor A1 [1]
  Ki: > 10000 nM

## Cc1ccc2c(O)c(CC(=O)NCc3ccccc3)cnc2n1
Adenosine receptor A2a
  Ki: 870 nM
Adenosine receptor A1 [3]
  Ki: > 10000 nM
Adenosine receptor A1 [1]
  Ki: > 10000 nM
[2]
  Ki: > 10000 nM

## Cc1ccc2c(O)c(C(=O)NCc3ccc(NC(=O)c4ccccc4)cc3)cnc2n1
Adenosine receptor A1 [1]
  Ki: 7590 nM
[2]
  Ki: 588 nM

## O=C(NCc1ccccc1)c1cnc2nc(Br)ccc2c1O
Adenosine receptor A1 [1]
  Ki: 5320 nM

## Cc1ccc2c(O)c(C(=O)NCCc3ccccc3)cnc2n1
Adenosine receptor A2a
  Ki: 150 nM
Adenosine receptor A1 [3]
  Ki: 730 nM
Adenosine receptor A1 [1]
  Ki: 680 nM
[2]
  Ki: 140 nM

## O=C(NCc1ccccc1)c1cnc2nc(NC3CCCCC3)ccc2c1O
Adenosine receptor A1 [1]
  Ki: > 10000 nM

## CCOC(=O)c1cnc2nc(C)ccc2c1O
Adenosine receptor A1 [1]
  Ki: > 10000 nM

## Cc1ccc2c(O)c(C(=O)NC3CCCCC3)cnc2n1
Adenosine receptor A1 [3]
  Ki: > 10000 nM
Adenosine receptor A1 [1]
  Ki: > 10000 nM

## Cc1ccc2c(Cl)c(Cc3ccccc3)cnc2n1
Adenosine receptor A1 [3]
  Ki: > 10000 nM
Adenosine receptor A1 [1]
  Ki: > 10000 nM

## Cc1ccc2c(O)c(C(=O)NN3CCOCC3)cnc2n1
Adenosine receptor A2a
  Ki: > 10000 nM
Adenosine receptor A1 [3]
  Ki: > 10000 nM
Adenosine receptor A1 [1]
  Ki: > 10000 nM
[2]
  Ki: 8660 nM

## Cc1ccc2c(O)c(C(=O)NC(C)c3ccccc3)cnc2n1 (configuration not stated)
Adenosine receptor A1 [3]
  Ki: 717 nM
Adenosine receptor A1 [1]
  Ki: 418 nM

## Cc1ccc2c(S)c(Cc3ccccc3)cnc2n1
Adenosine receptor A1 [1]
  Ki: 6330 nM
